Drawing on ChEMBL document CHEMBL4665823, “Assessing the Perturbing Effects of Drugs on Lipid Bilayers Using Gramicidin Channel-Based In Silico and In Vitro Assays” (J Med Chem, 2020), this text covers Activity and deltaG for eight molecules.

Calls of active or inactive are those of the source. The rule behind the calls is not given here.

The subject of test [1] is Lipid bilayer. Put plainly: Induction of membrane perturbation in DC22:1PC LUV bilayer assessed as effect on potential of mean force by measuring reduction in deltaG for gramicidin mixture monomer to dimer and pure gramicidin-bilayer by fluorescence quenching assay.
The test system of test [2] is Lipid bilayer. Put plainly: Induction of membrane perturbation in DC22:1PC LUV bilayer assessed as change in deltaG for gramicidin mixture monomer to dimer by fluorescence quenching assay (reference value: 0 kcal/mol).
The test system of test [3] is Lipid bilayer. Put plainly: Induction of membrane perturbation in DC22:1PC LUV bilayer assessed as fluorescence quench rate by measuring gramicidin mixture monomer to dimer equilibrium at 10 uM by fluorescence quenching assay. Put shortly: (§1)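 ANTS-loaded (25 mM) DC22:1PC LUVs with gD at gramicidin:lipid 1:2000, rehydrated to 10 mM lipid, 3 h equilibration, 1 min sonication. Drug-exposed vesicles were incubated ≥10 min at 25 °C in the dark, then mixed by stopped-flow with Tl+ quench buffer (50 mM TlNO3, pH 7). Fluorescence (ex 352, em >450 nm) was fitted to a stretched exponential; rate given relative to drug-free control.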

Test [4] concerns Lipid bilayer. Put plainly: Induction of membrane perturbation in DC18:1PC LUV bilayer assessed as fluorescence quench rate by measuring gramicidin mixture monomer to dimer equilibrium at 10 uM by fluorescence quenching assay. Put shortly:
(§2)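 DC18:1PC LUVs (gramicidin mixture gD:lipid 1:40,000) loaded with 25 mM ANTS at 10 mM lipid, equilibrated 3 h at room temperature, sonicated 1 min, about 130 nm diameter. Drug added; samples held ≥10 min at 25 °C in the dark, then stopped-flow mixed with 50 mM TlNO3/94 mM NaNO3/10 mM HEPES, pH 7. Ex 352 nm, em >450 nm; quench rate from stretched-exponential fit.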

The subject of test [5] is Lipid bilayer. In words: Induction of membrane perturbation in DC22:1PC LUV bilayer assessed as fluorescence quench rate by measuring increase in R(drug)/R(control) ratio by fluorescence quenching assay. Put shortly:
as §1

Test [6] concerns Lipid bilayer. In words: Induction of membrane perturbation in DC20:1PC LUV bilayer assessed as fluorescence quench rate by measuring gramicidin mixture monomer to dimer equilibrium at 10 uM by fluorescence quenching assay.
Test [7] relates to Lipid bilayer. Put plainly: Induction of membrane perturbation in DC22:1PC LUV bilayer assessed as change in deltaG for pure gramicidin monomer to dimer by fluorescence quenching assay (reference value: 0 kcal/mol).
The subject of test [8] is Lipid bilayer. Put plainly: Induction of membrane perturbation in DC18:1PC LUV bilayer assessed as fluorescence quench rate by measuring gramicidin mixture monomer to dimer equilibrium at 100 uM by fluorescence quenching assay.
The test system of test [9] is Lipid bilayer. Put plainly: Induction of membrane perturbation in DC20:1PC LUV bilayer assessed as fluorescence quench rate by measuring gramicidin mixture monomer to dimer equilibrium at 100 uM by fluorescence quenching assay.
Test [10] relates to Lipid bilayer. In words: Induction of membrane perturbation in DC18:1PC LUV bilayer assessed as effect on potential of mean force by measuring reduction in deltaG for gramicidin mixture monomer to dimer and pure gramicidin-bilayer by fluorescence quenching assay.
For test [11], the system named is Lipid bilayer. In words: Induction of membrane perturbation in DC22:1PC LUV bilayer assessed as fluorescence quench rate by measuring gramicidin mixture monomer to dimer equilibrium at 100 uM by fluorescence quenching assay.
Test [12] relates to Lipid bilayer. Put plainly: Induction of membrane perturbation in DC18:1PC LUV bilayer assessed as fluorescence quench rate by measuring gramicidin mixture monomer to dimer equilibrium at 1800 uM by fluorescence quenching assay. Put shortly:
as §2

Test [13] relates to Lipid bilayer. In words: Induction of membrane perturbation in DC22:1PC LUV bilayer assessed as fluorescence quench rate by measuring gramicidin mixture monomer to dimer equilibrium at 1800 uM by fluorescence quenching assay. In a few lines:
as §1

Test [14] has as its system Lipid bilayer. In words: Induction of membrane perturbation in DC20:1PC LUV bilayer assessed as fluorescence quench rate by measuring gramicidin mixture monomer to dimer equilibrium at 1800 uM by fluorescence quenching assay.
For test [15], the system named is Lipid bilayer. In words: Induction of membrane perturbation in DC18:1PC LUV bilayer assessed as fluorescence quench rate by measuring gramicidin mixture monomer to dimer equilibrium at 30 uM by fluorescence quenching assay. In a few lines:
as §2

Test [16] concerns Lipid bilayer. In words: Induction of membrane perturbation in DC20:1PC LUV bilayer assessed as fluorescence quench rate by measuring gramicidin mixture monomer to dimer equilibrium at 30 uM by fluorescence quenching assay.
The subject of test [17] is Lipid bilayer. Put plainly: Induction of membrane perturbation in DC22:1PC LUV bilayer assessed as fluorescence quench rate by measuring gramicidin mixture monomer to dimer equilibrium at 30 uM by fluorescence quenching assay. In a few lines:
as §1

Test [18] concerns Lipid bilayer. Put plainly: Induction of membrane perturbation in DC20:1PC LUV bilayer assessed as fluorescence quench rate by measuring gramicidin mixture monomer to dimer equilibrium at 300 uM by fluorescence quenching assay.
Test [19] has as its system Lipid bilayer. Put plainly: Induction of membrane perturbation in DC22:1PC LUV bilayer assessed as fluorescence quench rate by measuring gramicidin mixture monomer to dimer equilibrium at 300 uM by fluorescence quenching assay. In a few lines: as §1
Test [20] deals with Lipid bilayer. In words: Induction of membrane perturbation in DC18:1PC LUV bilayer assessed as fluorescence quench rate by measuring gramicidin mixture monomer to dimer equilibrium at 300 uM by fluorescence quenching assay. In a few lines:
as §2

Test [21] concerns Lipid bilayer. Put plainly: Induction of membrane perturbation in DC22:1PC LUV bilayer assessed as fluorescence quench rate by measuring increase in R(drug)/R(control) ratio at gD:lipid molar ratio of > 1:400 in presence of 10 mol % cholesterol by fluorescence quenching assay. In a few lines:
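Cholesterol added at 10 mol % before LUV formation; DC22:1PC vesicles made with gD:lipid molar ratios between 1:200 and 1:2000, ANTS-loaded. Tl+ influx was followed by stopped-flow fluorescence quench at 25 °C (ex 352 nm, em >450 nm), and traces were fitted to a stretched exponential.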

The test system of test [22] is Lipid bilayer. In words: Induction of membrane perturbation in DC22:1PC LUV bilayer assessed as effect on potential of mean force by measuring increase in deltaG for gramicidin mixture monomer to dimer and pure gramicidin-bilayer by fluorescence quenching assay. Put shortly: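 ΔΔG(monomer↔dimer) was derived from Tl+/ANTS quench-rate ratios in DC22:1PC LUVs at 1:2000 gramicidin:lipid. Ratios were adjusted for estimated bilayer drug mole fraction and extrapolated linearly to a drug:lipid ratio of 0.084, matching the coarse-grained simulations. Stopped-flow was run at 25 °C.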

Test [23] concerns Lipid bilayer. In words: Induction of membrane perturbation in DC20:1PC LUV bilayer assessed as fluorescence quench rate by measuring gramicidin mixture monomer to dimer equilibrium at 30000 uM by fluorescence quenching assay.
Test [24] deals with Lipid bilayer. Put plainly: Induction of membrane perturbation in DC18:1PC LUV bilayer assessed as fluorescence quench rate by measuring gramicidin mixture monomer to dimer equilibrium at 30000 uM by fluorescence quenching assay.
The test system of test [25] is Lipid bilayer. Put plainly: Induction of membrane perturbation in DC22:1PC LUV bilayer assessed as fluorescence quench rate by measuring gramicidin mixture monomer to dimer equilibrium at 30000 uM by fluorescence quenching assay.
For test [26], the system named is Lipid bilayer. Put plainly: Induction of membrane perturbation in DC22:1PC LUV bilayer assessed as fluorescence quench rate by measuring reduction in R(drug)/R(control) ratio by fluorescence quenching assay.

In the case of `CCCCCCCCCCCCOCCOCCOCCOCCOCCOCCO`, the outcome in the test on Lipid bilayer [1] and in the test with Lipid bilayer [3] was Active. Besides, the deltaG with Lipid bilayer [2] is -1.5 kcal/mol; with Lipid bilayer [7] it was -1.4 kcal/mol. Further, the result with Lipid bilayer [4] and in the test on Lipid bilayer [6] was inactive. Further, the Activity entry in the test on Lipid bilayer [5] was “Dose-dependent effect”.

As to `COc1cc(CNC(=O)CCCC/C=C/C(C)C)ccc1O`, the result with Lipid bilayer [1], with Lipid bilayer [10] and with Lipid bilayer [11] was Active. Besides, the figures for the deltaG in the test with Lipid bilayer [2] and in the test with Lipid bilayer [7] were -0.6 kcal/mol and -0.5 kcal/mol, respectively. The outcome in the test on Lipid bilayer [8] and in the test with Lipid bilayer [9] was inactive.

Turning to `CCCCCCCCO`, the result in the test on Lipid bilayer [1] and in the test with Lipid bilayer [13] was Active. Further, the outcome in the test on Lipid bilayer [12] and in the test with Lipid bilayer [14] was inactive. Moreover, the figures for the deltaG with Lipid bilayer [2] and in the test with Lipid bilayer [7] were -0.3 kcal/mol and -0.4 kcal/mol, respectively. Also, the Activity result with Lipid bilayer [5] is “Dose-dependent effect”.

Consider `CC(C)(C)CC(C)(C)c1ccc(OCCOCCOCCOCCOCCOCCOCCOCCOCCOCCO)cc1`, for which the result in the test on Lipid bilayer [1] and in the test on Lipid bilayer [17] was Active. Besides, the result with Lipid bilayer [15] and in the test with Lipid bilayer [16] was inactive. In addition, the values for the deltaG in the test on Lipid bilayer [2] and in the test with Lipid bilayer [7] were -1.6 kcal/mol and -1.5 kcal/mol, respectively. Further, the Activity entry with Lipid bilayer [5] was “Dose-dependent effect”.

Consider `CCCCCCCCCCCCOP(=O)([O-])OCC[N+](C)(C)C`, for which the result in the test on Lipid bilayer [1] and in the test on Lipid bilayer [19] was Active. The result with Lipid bilayer [18] and in the test with Lipid bilayer [20] was inactive. Moreover, the deltaG in the test with Lipid bilayer [2] and in the test with Lipid bilayer [7] was -0.5 kcal/mol throughout. Moreover, the Activity result with Lipid bilayer [5] is “Dose-dependent effect”.

For the molecule `Oc1ccc(/C=C/c2cc(O)cc(O)c2)cc1`, the outcome with Lipid bilayer [1] and in the test on Lipid bilayer [17] was Active. In addition, the outcome in the test with Lipid bilayer [15] and in the test on Lipid bilayer [16] was inactive. For the same molecule, the deltaG in the test on Lipid bilayer [2] is -1.8 kcal/mol; in the test with Lipid bilayer [7] it was -1.7 kcal/mol. Moreover, in the test on Lipid bilayer [5], the Activity result is “Dose-dependent effect”.

For `CC(C)CCC[C@@H](C)[C@H]1CC[C@H]2[C@@H]3CC=C4C[C@@H](O)CC[C@]4(C)[C@H]3CC[C@]12C`, the outcome in the test with Lipid bilayer [21] and in the test with Lipid bilayer [22] was Active. The deltaG in the test on Lipid bilayer [7] was 2.5 kcal/mol.

Regarding `C1CCCCC1`, the result with Lipid bilayer [23] and in the test on Lipid bilayer [24] was inactive. Moreover, the deltaG in the test on Lipid bilayer [2] and in the test with Lipid bilayer [7] was 0 kcal/mol throughout. In addition, the result in the test on Lipid bilayer [25] and in the test with Lipid bilayer [22] was Active. Further, the Activity result in the test with Lipid bilayer [26] was “Dose-dependent effect”.
